ChEMBL document CHEMBL3616408, “Elaboration of a fragment library hit produces potent and selective aspartate semialdehyde dehydrogenase inhibitors” (Bioorg Med Chem, 2015)
The source made the active and inactive calls. The rule behind the calls is not given here.

Tests used:
[1] = Selectivity index, ratio of Ki for Vibrio cholerae ASADH to KI for Streptococcus pneumoniae ASADH
In short: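 Recombinant S. pneumoniae and V. cholerae ASADH, stored at -20 °C in 50 mM HEPES pH 7, 1 mM EDTA, 1 mM DTT. Reverse reaction run at r.t. in 120 mM CHES pH 8.6, 200 mM KCl, with 1.5 mM NADP, 20 mM phosphate, and ASA at 0.15 mM (sp) or 0.3 mM (vc). Enzyme was 30 μg ml−1. NADPH formation was read at 340 nm. Serially diluted inhibitor gave initial velocities, and Ki came from Dixon plots assuming competition with ASA. The index is vc Ki divided by sp Ki.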

[2] = (§1) Inhibition of Vibrio cholerae ASADH using aspartate semialdehyde and NADP+
[3] = Inhibition of Streptococcus pneumoniae ASADH using aspartate semialdehyde and NADP+
In short: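 Recombinant enzyme, stored at -20 °C in 50 mM HEPES pH 7, 1 mM EDTA, 1 mM DTT. Reverse reaction run at room temperature in 120 mM CHES pH 8.6, 200 mM KCl, with 0.15 mM ASA, 1.5 mM NADP and 20 mM phosphate; 30 μg ml−1 enzyme starts it. NADPH formation read at 340 nm. Inhibitor serially diluted; Ki from Dixon plot of initial velocities, assuming competition with ASA.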

[4] = test system: Vibrio cholerae; assay: Inhibition of Vibrio cholerae ASADH up to 4 mM using aspartate semialdehyde and NADP+
In short: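 Recombinant V. cholerae enzyme assayed in reverse direction at r.t. in 120 mM CHES pH 8.6 with 200 mM KCl, 0.3 mM ASA, 1.5 mM NADP and 20 mM phosphate. Reaction started with 30 μg ml−1 enzyme, and NADPH formation followed at 340 nm. Inhibitor tested at concentrations up to 4 mM.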

[5] = test system: Vibrio cholerae; assay: as §1
[6] = test system: Vibrio cholerae; assay: Inhibition of Vibrio cholerae ASADH up to 2 mM using aspartate semialdehyde and NADP+
In short: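 Recombinant V. cholerae enzyme assayed in reverse direction at r.t. in 120 mM CHES pH 8.6 with 200 mM KCl, 0.3 mM ASA, 1.5 mM NADP and 20 mM phosphate. Reaction started with 30 μg ml−1 enzyme, and NADPH formation followed at 340 nm. Inhibitor tested at concentrations up to 2 mM.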

O=C(O)CN(Cc1ccc(Br)cc1)Cc1ccc(C(=O)O)c(C(=O)O)c1
Ratio Ki [1]: 10
Ki ([2]; read-out: Ki): 629 µM
Ki [3]: 57 µM

O=C(O)CN(Cc1ccc(C(=O)O)c(C(=O)O)c1)Cc1ccccc1OC(F)(F)F
Ratio Ki [1]: 10
Ki ([2]; read-out: Ki): 708 µM
Ki [3]: 540 µM

O=CCN(CC(=O)O)Cc1ccc(C(=O)O)c(C(=O)O)c1
Ki ([2]; read-out: Ki): 655 µM
Ki [3]: 276 µM

O=C(O)CN(Cc1ccc(C(F)(F)F)cc1)Cc1ccc(C(=O)O)c(C(=O)O)c1
Ratio Ki [1]: 10
Ki ([2]; read-out: Ki): 628 µM
Ki [3]: 24 µM

O=C(O)CN(Cc1ccc(C(=O)O)cc1)Cc1ccc(C(=O)O)c(C(=O)O)c1
Ratio Ki [1]: 10
Ki ([2]; read-out: Ki): 635 µM
Ki [3]: 72 µM

Cc1cccc(CN(CC(=O)O)Cc2ccc(C(=O)O)c(C(=O)O)c2)c1
Ratio Ki [1]: 10
Ki ([2]; read-out: Ki): 690 µM
Ki [3]: 430 µM

O=C(O)CN(Cc1ccc(C(=O)O)c(C(=O)O)c1)Cc1ccccc1Br
Ratio Ki [1]: 10
Ki ([2]; read-out: Ki): 737 µM
Ki [3]: 529 µM

O=C([O-])CCN(Cc1ccc(Br)cc1)Cc1ccc(C(=O)[O-])c(C(=O)[O-])c1.[Na+].[Na+].[Na+]
Ki [2]: Not Active
inhibition [4]: inactive
Ki [3]: 3600 µM

CC(C)(C)c1ccc(CN(CC(=O)O)Cc2ccc(C(=O)O)c(C(=O)O)c2)cc1
Ratio Ki [1]: 10
Ki ([2]; read-out: Ki): 648 µM
Ki [3]: 16 µM

C[C@H](NCc1ccc(C(=O)O)c(C(=O)O)c1)C(=O)O
Ki ([2]; read-out: Ki): 609 µM
Ki [3]: 296 µM

C=CCN(CC(=O)O)Cc1ccc(C(=O)O)c(C(=O)O)c1
Ki ([2]; read-out: Ki): 663 µM
Ki [3]: 303 µM

O=C(O)CN(CCN1CCOCC1)Cc1ccc(C(=O)O)c(C(=O)O)c1
Ki ([2]; read-out: Ki): 692 µM
Ki [3]: 176 µM

CN(CC(=O)O)Cc1cccc(C(=O)O)c1C(=O)O
inhibition [5]: inactive
Ki [3]: 1800 µM

CN(CC(=O)O)Cc1ccc(C(=O)O)c(C(=O)O)c1
Ki ([2]; read-out: Ki): 675 µM
Ki [3]: 296 µM

O=C(O)c1ccc(CN[C@@H](CO)C(=O)O)cc1C(=O)O
Ki ([2]; read-out: Ki): 654 µM
Ki [3]: 324 µM

O=C(O)CN(Cc1ccc(/C=C/Cc2ccccc2)cc1)Cc1ccc(C(=O)O)c(C(=O)O)c1
Ratio Ki [1]: 10
Ki ([2]; read-out: Ki): 1100 µM
Ki [3]: 476 µM

O=C(O)CN(Cc1cccc(OC(F)(F)F)c1)Cc1ccc(C(=O)O)c(C(=O)O)c1
Ratio Ki [1]: 10
Ki ([2]; read-out: Ki): 684 µM
Ki [3]: 427 µM

Cc1ccc(CN(CC(=O)O)Cc2ccc(C(=O)O)c(C(=O)O)c2)cc1
Ratio Ki [1]: 10
Ki ([2]; read-out: Ki): 608 µM
Ki [3]: 63 µM

O=C(O)CN(Cc1ccc(OC(F)F)cc1)Cc1ccc(C(=O)O)c(C(=O)O)c1
Ratio Ki [1]: 10
Ki ([2]; read-out: Ki): 698 µM
Ki [3]: 54 µM

O=C(O)CN(Cc1ccccc1)Cc1ccc(C(=O)O)c(C(=O)O)c1
Ki ([2]; read-out: Ki): 696 µM
Ki [3]: 297 µM

O=C(O)CN(Cc1ccc(C(=O)O)c(C(=O)O)c1)Cc1ccccc1C(F)(F)F
Ratio Ki [1]: 10
Ki ([2]; read-out: Ki): 727 µM
Ki [3]: 509 µM

O=C([O-])CCN(Cc1ccc(C(F)(F)F)cc1)Cc1ccc(C(=O)[O-])c(C(=O)[O-])c1.[Na+].[Na+].[Na+]
Ki [2]: Not Active
inhibition [4]: inactive
Ki [3]: 3800 µM

Cc1ccccc1CN(CC(=O)O)Cc1ccc(C(=O)O)c(C(=O)O)c1
Ratio Ki [1]: 10
Ki ([2]; read-out: Ki): 721 µM
Ki [3]: 524 µM

NC(=O)c1ccc(CN(CC(=O)O)Cc2ccc(C(=O)O)c(C(=O)O)c2)cc1
Ratio Ki [1]: 10
Ki ([2]; read-out: Ki): 649 µM
Ki [3]: 229 µM

O=C(O)CN(Cc1cccc(Br)c1)Cc1ccc(C(=O)O)c(C(=O)O)c1
Ratio Ki [1]: 10
Ki ([2]; read-out: Ki): 665 µM
Ki [3]: 442 µM

O=C([O-])CCNCc1ccc(C(=O)[O-])c(C(=O)[O-])c1.[Na+].[Na+].[Na+]
Ki [2]: Not Active
inhibition [6]: inactive
Ki [3]: 2400 µM

O=C(O)CNCc1ccc(C(=O)O)c(C(=O)O)c1
Ratio Ki [1]: 2
Ki ([2]; read-out: Ki): 528 µM
Ki [3]: 246 µM

N#CCCN(CC(=O)O)Cc1ccc(C(=O)O)c(C(=O)O)c1
Ki ([2]; read-out: Ki): 498 µM
Ki [3]: 220 µM

O=C(O)CN(Cc1ccc(OC(F)(F)F)cc1)Cc1ccc(C(=O)O)c(C(=O)O)c1
Ratio Ki [1]: 10
Ki ([2]; read-out: Ki): 663 µM
Ki [3]: 36 µM

O=C(O)CN(Cc1cccc(C(F)(F)F)c1)Cc1ccc(C(=O)O)c(C(=O)O)c1
Ratio Ki [1]: 10
Ki ([2]; read-out: Ki): 678 µM
Ki [3]: 441 µM
